pKi: −log10 of the molar value. Values belong to the compound of their own block, whether it stands above or below them.
How the values were obtained:
[1] = target: Sigma non-opioid intracellular receptor 1 (Cavia porcellus, UniProt Q60492); experiment: Displacement of [3H](+)-pentazocine from sigma1 receptor in guinea pig brain membrane by liquid scintillation counting; type: cell membranes
[2] = target: T1, Vesicular acetylcholine transporter (Homo sapiens, UniProt Q16572); experiment: Displacement of [3H]vesamicol from human vesicular acetylcholine transporter expressed in rat PC12 cells by liquid scintillation spectrometry; type: cell-based, PC-12
T1 sequence (Q16572 whole entry): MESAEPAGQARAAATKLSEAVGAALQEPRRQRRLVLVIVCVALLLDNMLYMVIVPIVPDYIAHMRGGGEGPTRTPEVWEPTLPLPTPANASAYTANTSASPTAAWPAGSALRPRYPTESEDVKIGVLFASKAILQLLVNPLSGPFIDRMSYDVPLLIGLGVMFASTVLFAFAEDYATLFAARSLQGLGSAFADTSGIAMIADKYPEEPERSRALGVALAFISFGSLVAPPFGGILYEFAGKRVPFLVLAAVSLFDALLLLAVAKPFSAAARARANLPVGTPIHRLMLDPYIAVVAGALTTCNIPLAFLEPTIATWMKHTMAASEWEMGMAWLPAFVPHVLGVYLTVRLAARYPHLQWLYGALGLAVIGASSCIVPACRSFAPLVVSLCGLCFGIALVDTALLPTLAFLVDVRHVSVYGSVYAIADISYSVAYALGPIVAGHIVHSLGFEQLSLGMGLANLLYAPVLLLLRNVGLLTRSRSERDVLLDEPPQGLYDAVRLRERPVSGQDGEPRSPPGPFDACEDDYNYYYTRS

[3] = Displacement of [3H]DTG from sigma2 receptor in rat liver membrane; type: cell membranes
In short: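 Rat liver membrane homogenate (~300 μg protein) incubated 2 h at room temperature with ~5 nM [3H]DTG plus 1 μM (+)-pentazocine to mask σ1 sites. Haloperidol 10 μM defines nonspecific binding. Filtered and counted.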

[4] = Selectivity ratio of Ki for human vesicular acetylcholine transporter to Ki for sigma1 receptor in guinea pig brain membrane; type: cell membranes
Blood [5] = experiment: Drug uptake in Sprague-Dawley rat blood at 25 to 35 uCi, iv after 5 mins postinjection by […]; type: ADME, organism-based; settings: in vivo
In short: (§1)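 Mature male Sprague-Dawley rats (250–400 g) under 2–3% isoflurane got 25–35 μCi tracer in 100–150 μL saline via tail vein. Groups of at least 4 were euthanized at 5 min, 30 min, 1 h or 2 h. Brain was dissected into regions, and tissues were weighed and gamma counted against an injectate standard. Values are %ID/g, mean ± SD.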

Lung [6] = experiment: Drug uptake in Sprague-Dawley rat lung at 25 to 35 uCi, iv after 1 hr postinjection by […]; type: ADME, organism-based; settings: in vivo; in short: as §1
Liver [7] = experiment: Drug uptake in Sprague-Dawley rat liver at 25 to 35 uCi, iv after 30 mins postinjection by […]; type: ADME, organism-based; settings: in vivo, 0.5 h; in short: as §1
Heart [8] = experiment: Drug uptake in Sprague-Dawley rat heart at 25 to 35 uCi, iv after 5 mins postinjection by […]; type: ADME, organism-based; settings: in vivo; in short: as §1
Kidney [9] = experiment: Drug uptake in Sprague-Dawley rat kidney at 25 to 35 uCi, iv after 30 mins postinjection by […]; type: ADME, organism-based; settings: in vivo, 0.5 h; in short: as §1
Brain [10] = experiment: Drug uptake in Sprague-Dawley rat brain at 25 to 35 uCi, iv after 30 mins postinjection by […]; type: ADME, organism-based; settings: in vivo, 0.5 h; in short: as §1
[11] = Drug uptake in Sprague-Dawley rat fat at 25 to 35 uCi, iv after 2 hrs postinjection by […]; type: ADME, organism-based, Adipose tissue; settings: in vivo; in short: as §1
Muscle tissue [12] = experiment: Drug uptake in Sprague-Dawley rat muscle at 25 to 35 uCi, iv after 5 mins postinjection by […]; type: ADME, organism-based; settings: in vivo; in short: as §1
Brain [13] = experiment: Drug uptake in Sprague-Dawley rat brain at 25 to 35 uCi, iv after 5 mins postinjection by […]; type: ADME, organism-based; settings: in vivo; in short: as §1
[14] = Drug uptake in Sprague-Dawley rat fat at 25 to 35 uCi, iv after 30 mins postinjection by […]; type: ADME, organism-based, Adipose tissue; settings: in vivo, 0.5 h; in short: as §1
Heart [15] = experiment: Drug uptake in Sprague-Dawley rat heart at 25 to 35 uCi, iv after 1 hr postinjection by […]; type: ADME, organism-based; settings: in vivo; in short: as §1
Bone [16] = experiment: Drug uptake in Sprague-Dawley rat bone at 25 to 35 uCi, iv after 30 mins postinjection by […]; type: ADME, organism-based, Bone element; settings: in vivo, 0.5 h; in short: as §1
[17] = Drug uptake in Sprague-Dawley rat fat at 25 to 35 uCi, iv after 1 hr postinjection by […]; type: ADME, organism-based, Adipose tissue; settings: in vivo; in short: as §1
Blood [18] = experiment: Drug uptake in Sprague-Dawley rat blood at 25 to 35 uCi, iv after 30 mins postinjection by […]; type: ADME, organism-based; settings: in vivo, 0.5 h; in short: as §1
Liver [19] = experiment: Drug uptake in Sprague-Dawley rat liver at 25 to 35 uCi, iv after 1 hr postinjection by […]; type: ADME, organism-based; settings: in vivo; in short: as §1
Kidney [20] = experiment: Drug uptake in Sprague-Dawley rat kidney at 25 to 35 uCi, iv after 1 hr postinjection by […]; type: ADME, organism-based; settings: in vivo; in short: as §1
Brain [21] = experiment: Drug uptake in Sprague-Dawley rat brain at 25 to 35 uCi, iv after 2 hrs postinjection by […]; type: ADME, organism-based; settings: in vivo; in short: as §1
Muscle tissue [22] = experiment: Drug uptake in Sprague-Dawley rat muscle at 25 to 35 uCi, iv after 2 hrs postinjection by […]; type: ADME, organism-based; settings: in vivo; in short: as §1
Muscle tissue [23] = experiment: Drug uptake in Sprague-Dawley rat muscle at 25 to 35 uCi, iv after 30 mins postinjection by […]; type: ADME, organism-based; settings: in vivo, 0.5 h; in short: as §1
Bone [24] = experiment: Drug uptake in Sprague-Dawley rat bone at 25 to 35 uCi, iv after 2 hrs postinjection by […]; type: ADME, organism-based, Bone element; settings: in vivo; in short: as §1
Brain [25] = experiment: Drug uptake in Sprague-Dawley rat brain at 25 to 35 uCi, iv after 1 hr postinjection by […]; type: ADME, organism-based; settings: in vivo; in short: as §1
Bone [26] = experiment: Drug uptake in Sprague-Dawley rat bone at 25 to 35 uCi, iv after 1 hr postinjection by […]; type: ADME, organism-based, Bone element; settings: in vivo; in short: as §1
Heart [27] = experiment: Drug uptake in Sprague-Dawley rat heart at 25 to 35 uCi, iv after 30 mins postinjection by […]; type: ADME, organism-based; settings: in vivo, 0.5 h; in short: as §1
Muscle tissue [28] = experiment: Drug uptake in Sprague-Dawley rat muscle at 25 to 35 uCi, iv after 1 hr postinjection by […]; type: ADME, organism-based; settings: in vivo; in short: as §1
Lung [29] = experiment: Drug uptake in Sprague-Dawley rat lung at 25 to 35 uCi, iv after 30 mins postinjection by […]; type: ADME, organism-based; settings: in vivo, 0.5 h; in short: as §1
Heart [30] = experiment: Drug uptake in Sprague-Dawley rat heart at 25 to 35 uCi, iv after 2 hrs postinjection by […]; type: ADME, organism-based; settings: in vivo; in short: as §1
Kidney [31] = experiment: Drug uptake in Sprague-Dawley rat kidney at 25 to 35 uCi, iv after 2 hrs postinjection by […]; type: ADME, organism-based; settings: in vivo; in short: as §1
Liver [32] = experiment: Drug uptake in Sprague-Dawley rat liver at 25 to 35 uCi, iv after 5 mins postinjection by […]; type: ADME, organism-based; settings: in vivo; in short: as §1
[33] = Drug uptake in Sprague-Dawley rat fat at 25 to 35 uCi, iv after 5 mins postinjection by […]; type: ADME, organism-based, Adipose tissue; settings: in vivo; in short: as §1
Lung [34] = experiment: Drug uptake in Sprague-Dawley rat lung at 25 to 35 uCi, iv after 2 hrs postinjection by […]; type: ADME, organism-based; settings: in vivo; in short: as §1
Bone [35] = experiment: Drug uptake in Sprague-Dawley rat bone at 25 to 35 uCi, iv after 5 mins postinjection by […]; type: ADME, organism-based, Bone element; settings: in vivo; in short: as §1
Lung [36] = experiment: Drug uptake in Sprague-Dawley rat lung at 25 to 35 uCi, iv after 5 mins postinjection by […]; type: ADME, organism-based; settings: in vivo; in short: as §1
Blood [37] = experiment: Drug uptake in Sprague-Dawley rat blood at 25 to 35 uCi, iv after 1 hr postinjection by […]; type: ADME, organism-based; settings: in vivo; in short: as §1
Liver [38] = experiment: Drug uptake in Sprague-Dawley rat liver at 25 to 35 uCi, iv after 2 hrs postinjection by […]; type: ADME, organism-based; settings: in vivo; in short: as §1
Kidney [39] = experiment: Drug uptake in Sprague-Dawley rat kidney at 25 to 35 uCi, iv after 5 mins postinjection by […]; type: ADME, organism-based; settings: in vivo; in short: as §1

Sigma non-opioid intracellular receptor 1, sequence (Q60492 whole entry): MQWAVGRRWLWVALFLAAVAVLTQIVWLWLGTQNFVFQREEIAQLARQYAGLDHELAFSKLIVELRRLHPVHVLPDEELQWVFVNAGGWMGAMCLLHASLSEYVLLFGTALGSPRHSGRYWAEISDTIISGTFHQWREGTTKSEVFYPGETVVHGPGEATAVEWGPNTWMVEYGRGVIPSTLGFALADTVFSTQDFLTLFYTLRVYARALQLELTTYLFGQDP

pKi [1]: 6.66
pKi [2]: 8.37
pKi [3]: 6.49
Ratio Ki [4]: 51
SMILES: O=C(c1ccccc1)C1CCN([C@@H]2Cc3ccccc3C[C@H]2O)CC1 (racemic)

pKi [1]: 6.53
pKi [2]: 9.60
pKi [3]: 6.23
Ratio Ki [4]: 1190
SMILES: O=C(c1ccc(Br)cc1)C1CCN([C@@H]2Cc3ccccc3C[C@H]2O)CC1 (racemic)

pKi [2]: 9.32
SMILES: O=C(c1ccc([N+](=O)[O-])cc1)C1CCN([C@@H]2Cc3ccccc3C[C@H]2O)CC1 (racemic)

Drug uptake (Blood [5]): 0.122 % ID/g
Drug uptake (Lung [6]): 0.346 % ID/g
Drug uptake (Liver [7]): 1.504 % ID/g
Drug uptake (Heart [8]): 0.328 % ID/g
Drug uptake (Kidney [9]): 1.042 % ID/g
Drug uptake (Brain [10]): 0.153 % ID/g
Drug uptake [11]: 0.173 % ID/g
Drug uptake (Muscle tissue [12]): 0.079 % ID/g
Drug uptake (Brain [13]): 0.606 % ID/g
Drug uptake [14]: 0.177 % ID/g
Drug uptake (Heart [15]): 0.094 % ID/g
Drug uptake (Bone [16]): 0.445 % ID/g
Drug uptake [17]: 0.196 % ID/g
Drug uptake (Blood [18]): 0.071 % ID/g
Drug uptake (Liver [19]): 1.402 % ID/g
Drug uptake (Kidney [20]): 0.99 % ID/g
Drug uptake (Brain [21]): 0.059 % ID/g
Drug uptake (Muscle tissue [22]): 0.047 % ID/g
Drug uptake (Muscle tissue [23]): 0.071 % ID/g
Drug uptake (Bone [24]): 0.739 % ID/g
Drug uptake (Brain [25]): 0.095 % ID/g
Drug uptake (Bone [26]): 0.623 % ID/g
Drug uptake (Heart [27]): 0.141 % ID/g
Drug uptake (Muscle tissue [28]): 0.076 % ID/g
Drug uptake (Lung [29]): 0.553 % ID/g
Drug uptake (Heart [30]): 0.056 % ID/g
Drug uptake (Kidney [31]): 0.853 % ID/g
Drug uptake (Liver [32]): 1.939 % ID/g
Drug uptake [33]: 0.088 % ID/g
Drug uptake (Lung [34]): 0.223 % ID/g
Drug uptake (Bone [35]): 0.307 % ID/g
Drug uptake (Lung [36]): 1.389 % ID/g
Drug uptake (Blood [37]): 0.043 % ID/g
Drug uptake (Liver [38]): 1.188 % ID/g
Drug uptake (Kidney [39]): 1.644 % ID/g
SMILES: O=C(c1ccc([18F])cc1)C1CCN([C@@H]2Cc3ccccc3C[C@H]2O)CC1 (racemic)

Reference: ChEMBL document CHEMBL1140914, “Synthesis and in vitro and in vivo evaluation of 18F-labeled positron emission tomography (PET) ligands for imaging the vesicular acetylcholine transporter” (J Med Chem, 2009)
